The values below come from ChEMBL document CHEMBL1800039, “Structure-based design of short peptide ligands binding onto the E. coli processivity ring” (J Med Chem, 2011).

Where a SMILES comes first, the peptide text is derived from it. [ ]: non-standard residue; d: D form. Phe(3,4-Cl2) = N[C@@H](Cc1ccc(Cl)c(Cl)c1)C(=O)O; Phe(4-Br) = N[C@@H](Cc1ccc(Br)cc1)C(=O)O; Phe(4-Cl) = N[C@@H](Cc1ccc(Cl)cc1)C(=O)O; Phe(4-Me) = Cc1ccc(C[C@H](N)C(=O)O)cc1; hCha = N[C@@H](CCC1CCCCC1)C(=O)O; tBuAla = CC(C)(C)C[C@H](N)C(=O)O; Cha = N[C@@H](CC1CCCCC1)C(=O)O

A short description of test [1]: Binding affinity to Escherichia coli DNA polymerase 3 subunit beta expressed in Escherichia coli BL21 by SPR analysis. In a few lines: (§1)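 N-His-tagged E. coli β clamp (dnaN in pET15b, BL21, IPTG-induced at 28 C; Ni-NTA then MonoQ) was analysed by SPR on a chip carrying immobilized P1 peptide. For direct binding, β at 0.125–2 μM was injected at 50 μL/min, and background-subtracted data were fit to a 1:1 Langmuir model. For competition, β (0.25 μM) was premixed with peptide (1.5 nM–100 μM) and injected. IC50 came from % binding inhibition; Ki = (1 + KA[β])/IC50 and ΔG = RT ln Ki.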
(In general: In SPR one partner is held on a chip, and binding of the other changes the refractive index at the surface.)

The nature of test [2]: Inhibition of Escherichia coli DNA polymerase 3.
The nature of test [3]: Inhibition of Escherichia coli DNA polymerase 3 subunit beta-dependent elongation activity expressed in Escherichia coli BL21 after 2 hrs by competitive biochemical assay. The procedure, abridged:
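Assay run in 40 mM HEPES pH 7.5 with 80 mM K-glutamate, BSA, 16% glycerol, NP40 and 8 mM DTT. Primed 30/90-mer duplex (1 nM) was loaded at 37 C with SSB (90 nM), ATP (200 μM) and MgCl2 (7.5 mM), then γ complex (1 nM) and β dimer (5 nM). Mixtures took peptide or DMSO for 5 min at RT plus 2 h at 4 C.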

The nature of test [4]: Binding affinity to Escherichia coli DNA polymerase 3 subunit beta expressed in Escherichia coli BL21 by ITC assay. In a few lines: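 ITC at 25 C: peptide (400 μM) was injected in 2 μL steps into His-tagged β clamp (20 or 30 μM) in 10 mM Hepes pH 7.4, 0.15 M NaCl, 3 mM EDTA, 0.005% P20. Heats were corrected using peptide-into-buffer controls.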
(In general: ITC needs no label: the signal is the heat of the interaction.)

Test [5] deals with Escherichia coli. The test can be described thus: Ratio of ull length DNA polymerase 4 IC50 to compound IC50 for Escherichia coli DNA polymerase 3 subunit beta by SPR analysis.
The subject of test [6] is Escherichia coli. The test can be described thus: Ratio of ull length DNA polymerase 4 Kd to compound Kd for Escherichia coli DNA polymerase 3 subunit beta by ITC assay.
Test [7] is described as follows: Binding affinity to Escherichia coli DNA polymerase 3 subunit beta expressed in Escherichia coli BL21 assessed as dissociation constant by SPR analysis. In a few lines:
as §1

On to `CC(=O)N[C@@H](CCC(N)=O)C(=O)N[C@@H](CCC(C)C)C(=O)N[C@@H](CC(=O)O)C(=O)N[C@@H](CC(C)C)C(=O)N[C@@H](Cc1ccccc1)C(=O)O`, for which, in test [1], the IC50 stood at 740 nM and the “Ka (inhibitor association constant, 1/M; higher = tighter)” value is 1.84 ×10⁶ /M.
Turning to `CCOc1cc(/C=C2\SC(=S)N(CC(=O)O)C2=O)c(Br)c(Br)c1O`, the affinity in test [2] corresponds to a Ki of 10000 nM.
Turning to `CC(C)C[C@H](NC(=O)[C@H](CC(=O)O)NC(=O)[C@H](CC(C)C)NC(=O)[C@@H](N)CCC(N)=O)C(=O)N[C@@H](Cc1ccccc1)C(=O)O`, in test [1], the half-maximal inhibitory concentration (IC50) is 12400 nM and the “Ka (inhibitor association constant, 1/M; higher = tighter)” value is reported as 0.11 ×10⁶ /M.
As to `CC(=O)N[C@@H](CCC(N)=O)C(=O)N[C@@H](CC(C)C)C(=O)N[C@@H](CC(=O)O)C(=O)N[C@@H](CC(C)C)C(=O)N[C@@H](Cc1ccccc1)C(=O)O`, the IC50 is 1120 nM in test [1] and 4500 nM in test [3]. In addition, in test [1], the “Ka (inhibitor association constant, 1/M; higher = tighter)” value stood at 1.2 ×10⁶ /M. The Kd in test [4] turned out to be 613 nM.
For `CC(=O)N[C@@H](CCC(N)=O)C(=O)N[C@@H](CC1CCCCC1)C(=O)N[C@@H](CC(=O)O)C(=O)N[C@@H](CC(C)C)C(=O)N[C@@H](Cc1ccccc1)C(=O)O` (Ac-Q[Cha]DLF-OH) the same measures were 170 nM, 2800 nM, 8.01 ×10⁶ /M and 222 nM.
On to `CC(=O)N[C@@H](CCC(N)=O)C(=O)N[C@@H](CC1CCCCC1)C(=O)N[C@@H](CC(=O)O)C(=O)N[C@@H](CC(C)C)C(=O)N[C@@H](Cc1ccc(Cl)c(Cl)c1)C(=O)O` (Ac-Q[Cha]DL[Phe(3,4-Cl2)]-OH), for which the Ratio IC50 with Escherichia coli [5] turned out to be 4. The same compound came in with an IC50 in test [3] of 125 nM. Also, in the test with Escherichia coli [6], the Ratio is 4. For the same compound, the Kd in test [4] was 55 nM.
Take `CC(=O)N[C@@H](CCC(N)=O)C(=O)N[C@@H](CC1CCCCC1)C(=O)N[C@@H](CC(=O)O)C(=O)N[C@@H](CC(C)C)C(=O)N[C@@H](Cc1ccc(Br)cc1)C(=O)O` (Ac-Q[Cha]DL[Phe(4-Br)]-OH): in test [1], the IC50 turned out to be 96 nM and the “Ka (inhibitor association constant, 1/M; higher = tighter)” value is 13.49 ×10⁶ /M. Moreover, the IC50 in test [3] turned out to be 250 nM. Also, the dissociation constant Kd in test [4] was 136 nM.
For `CC(=O)N[C@@H](CCC(N)=O)C(=O)N[C@@H](CC1CCCCC1)C(=O)N[C@@H](CC(=O)O)C(=O)N[C@@H](CC(C)C)C(=O)N[C@@H](Cc1ccc(Cl)cc1)C(=O)O` (Ac-Q[Cha]DL[Phe(4-Cl)]-OH), in that order: 160 nM, 13.7 ×10⁶ /M, 300 nM and 89 nM.
For `CC(=O)N[C@@H](CCC(N)=O)C(=O)N[C@@H](CC1CCCCC1)C(=O)N[C@@H](CC(=O)O)C(=O)N[C@@H](CC(C)C)C(=O)N[C@@H](Cc1ccc(C)cc1)C(=O)O` (Ac-Q[Cha]DL[Phe(4-Me)]-OH), in that order: 260 nM, 8.43 ×10⁶ /M, 2000 nM and 362 nM.
As for `CC(=O)N[C@@H](CCC(N)=O)C(=O)N[C@@H](CCC1CCCCC1)C(=O)N[C@@H](CC(=O)O)C(=O)N[C@@H](CC(C)C)C(=O)N[C@@H](Cc1ccccc1)C(=O)O` (Ac-Q[hCha]DLF-OH), in test [1], the IC50 was 82800 nM and the Ka (inhibitor association constant, 1/M; higher = tighter) came to 0.0164 ×10⁶ /M.
For `CC(=O)N[C@@H](CCC(N)=O)C(=O)N[C@@H](CC(C)(C)C)C(=O)N[C@@H](CC(=O)O)C(=O)N[C@@H](CC(C)C)C(=O)N[C@@H](Cc1ccccc1)C(=O)O` (Ac-Q[tBuAla]DLF-OH), in that order: 990 nM and 1.36 ×10⁶ /M.
In the case of H-RQLVFL-OH, the IC50 in test [1] is 256000 nM.
On to H-RQLVLF-OH, for which, in test [1], the IC50 was found to be 8620 nM and the “Ka (inhibitor association constant, 1/M; higher = tighter)” value is recorded as 0.15 ×10⁶ /M. In test [3], the IC50 is 7000 nM. The compound further had a Kd in test [4] of 2320 nM.
Take H-RQLVLGL-OH: in test [1], the 50% inhibitory concentration (IC50) turned out to be 8850 nM and the “Ka (inhibitor association constant, 1/M; higher = tighter)” value came to 0.15 ×10⁶ /M. The Kd in test [7] came out at 285 nM. Also, in test [4], the Kd worked out at 1580 nM.
With H-RQLVLL-OH, in test [1], the IC50 turned out to be 21500 nM and the “Ka (inhibitor association constant, 1/M; higher = tighter)” value is on record as 0.0063 ×10⁶ /M.

For orientation: IC50 means the point on the concentration scale where inhibition reaches its midpoint. The term Ki denotes a dissociation constant, usually derived from enzyme kinetics or from competition with a known ligand. By Kd is commonly meant a measure of binding affinity in units of concentration.
